According to ChEMBL document CHEMBL4118228, “Chemical space screening around Phe3 in opioid peptides: Modulating µ versus δ agonism by Suzuki-Miyaura cross-couplings” (Bioorg Med Chem Lett, 2018):
Calls of active or inactive are those of the source. The rule behind the calls is not given here. Non-standard residues stand in square brackets, D forms with d. Residues, ends and D or L forms follow the SMILES beside them. Phe(3-Ph) = N[C@@H](Cc1cccc(-c2ccccc2)c1)C(=O)O; Phe(2-Ph) = N[C@@H](Cc1ccccc1-c1ccccc1)C(=O)O; Bip = N[C@@H](Cc1ccc(-c2ccccc2)cc1)C(=O)O; Dmt = Cc1cc(O)cc(C)c1C[C@H](N)C(=O)O

What was measured:
[1] = molecular target: Mu-type opioid receptor (Cavia porcellus) (UniProt P97266); assay: Antagonist activity at mu-opioid receptor in guinea pig ileum assessed as effect on electrically induced contractions; assay type: functional
[2] = molecular target: Delta-type opioid receptor (Mus musculus) (UniProt P32300); assay: Partial agonist activity at delta-opioid receptor in mouse vasa deferens assessed as inhibition of electrically induced contractions; assay type: functional
Mus musculus = species: Mus musculus; assay: Selectivity ratio of IC50 for mouse Flag-tagged delta-opioid receptor to IC50 for mouse Flag-tagged mu-opioid receptor
[3] = molecular target: T1, Delta-type opioid receptor (Mus musculus, UniProt P32300); assay: Displacement of [125I]-Deltorphin 2 from mouse Flag-tagged delta-opioid receptor expressed in HEK293 cell membranes after 60 mins by gamma counting
Mu-type opioid receptor [4] = molecular target: Mu-type opioid receptor (Mus musculus, UniProt P42866); assay: Displacement of [125I]-DAMGO from mouse Flag-tagged mu-opioid receptor expressed in HEK293 cell membranes after 60 mins by gamma counting
[5] = molecular target: Delta-type opioid receptor (Rattus norvegicus, UniProt P33533); assay: Agonist activity at rat delta-opioid receptor expressed in HEK293 cells co-expressing Rluc2-EPAC-GFP10 biosenser assessed as inhibition of forskolin-induced cAMP level after 10 mins by fluorescence based assay; assay type: functional, cell-based
[6] = molecular target: T1, Delta-type opioid receptor; assay: Agonist activity at delta-opioid receptor in mouse vasa deferens assessed as inhibition of electrically induced contractions; assay type: functional
Mu-type opioid receptor [7] = molecular target: Mu-type opioid receptor (Rattus norvegicus, UniProt P33535); assay: Agonist activity at rat mu-opioid receptor expressed in HEK293 cells co-expressing Rluc2-EPAC-GFP10 biosenser assessed as inhibition of forskolin-induced cAMP level after 10 mins by fluorescence based assay; assay type: functional, cell-based
[8] = molecular target: Delta-type opioid receptor (Rattus norvegicus) (UniProt P33533); assay: Partial agonist activity at rat delta-opioid receptor expressed in HEK293 cells co-expressing Rluc2-EPAC-GFP10 biosenser assessed as inhibition of forskolin-induced cAMP level after 10 mins by fluorescence based assay; assay type: functional, cell-based
Mu-type opioid receptor [9] = molecular target: Mu-type opioid receptor (Cavia porcellus, UniProt P97266); assay: Agonist activity at mu-opioid receptor in guinea pig ileum assessed as inhibition of electrically induced contractions; assay type: functional
Rattus norvegicus [10] = species: Rattus norvegicus; assay: Antinociceptive activity in Sprague-Dawley rat model of thermal-induced nociception assessed as increase in latency to tail withdrawal at 1 nmol, it measured at every 10 mins for 1 hr by tail flick assay; assay type: functional, organism-based
In short: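 Compound given intrathecally to rats; tail-flick test measured withdrawal response to a thermal stimulus.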

Rattus norvegicus [11] = species: Rattus norvegicus; assay: Potency index, ratio of antinociceptive activity of DAMGO to antinociceptive activity of compound in Sprague-Dawley rat model of thermal-induced nociception by tail flick assay; assay type: functional
[12] = molecular target: Mu-type opioid receptor (Cavia porcellus) (UniProt P97266); assay: Potency index, ratio of DAMGO IC50 to compound IC50 for mu-opioid receptor in guinea pig ileum
[13] = molecular target: Mu-type opioid receptor (Rattus norvegicus) (UniProt P33535); assay: Potency index, ratio of DAMGO EC50 to compound EC50 for rat mu-opioid receptor expressed in HEK293 cells co-expressing Rluc2-EPAC-GFP10 biosenser by cAMP accumulation assay; assay type: functional, cell-based
Sequence of Mu-type opioid receptor (Rattus norvegicus) (P33535 whole entry): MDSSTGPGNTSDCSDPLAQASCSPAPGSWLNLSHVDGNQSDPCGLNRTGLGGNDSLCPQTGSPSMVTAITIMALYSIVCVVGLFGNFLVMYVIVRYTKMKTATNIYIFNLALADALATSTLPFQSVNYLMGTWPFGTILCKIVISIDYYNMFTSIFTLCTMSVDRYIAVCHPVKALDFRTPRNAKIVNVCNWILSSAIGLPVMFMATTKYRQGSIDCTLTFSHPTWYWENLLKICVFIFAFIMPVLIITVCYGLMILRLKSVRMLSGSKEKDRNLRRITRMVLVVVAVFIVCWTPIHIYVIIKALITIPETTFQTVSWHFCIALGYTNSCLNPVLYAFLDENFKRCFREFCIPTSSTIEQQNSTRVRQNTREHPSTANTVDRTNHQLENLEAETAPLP

T1 sequence (P32300 whole entry): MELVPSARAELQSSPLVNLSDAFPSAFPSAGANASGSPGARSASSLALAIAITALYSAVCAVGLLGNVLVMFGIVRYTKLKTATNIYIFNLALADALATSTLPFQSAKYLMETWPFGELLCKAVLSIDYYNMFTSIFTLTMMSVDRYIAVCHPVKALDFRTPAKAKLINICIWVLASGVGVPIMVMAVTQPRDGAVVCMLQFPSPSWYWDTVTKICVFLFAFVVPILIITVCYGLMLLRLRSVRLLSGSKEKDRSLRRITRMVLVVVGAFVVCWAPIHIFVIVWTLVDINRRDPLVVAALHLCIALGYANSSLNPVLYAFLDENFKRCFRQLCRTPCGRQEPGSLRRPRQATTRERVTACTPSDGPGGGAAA
Sequence of Delta-type opioid receptor (Mus musculus) (P32300 whole entry): as above
Sequence of Mu-type opioid receptor (Rattus norvegicus, UniProt P33535) (P33535 whole entry): as the sequence (P33535 whole entry) above
Sequence of Mu-type opioid receptor (Cavia porcellus) (P97266 whole entry): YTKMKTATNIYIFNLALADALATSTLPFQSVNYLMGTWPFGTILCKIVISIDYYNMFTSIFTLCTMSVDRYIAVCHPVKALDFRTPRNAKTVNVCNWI
Sequence of Mu-type opioid receptor (Cavia porcellus, UniProt P97266) (P97266 whole entry): as above
Sequence of Delta-type opioid receptor (Rattus norvegicus, UniProt P33533) (P33533 whole entry): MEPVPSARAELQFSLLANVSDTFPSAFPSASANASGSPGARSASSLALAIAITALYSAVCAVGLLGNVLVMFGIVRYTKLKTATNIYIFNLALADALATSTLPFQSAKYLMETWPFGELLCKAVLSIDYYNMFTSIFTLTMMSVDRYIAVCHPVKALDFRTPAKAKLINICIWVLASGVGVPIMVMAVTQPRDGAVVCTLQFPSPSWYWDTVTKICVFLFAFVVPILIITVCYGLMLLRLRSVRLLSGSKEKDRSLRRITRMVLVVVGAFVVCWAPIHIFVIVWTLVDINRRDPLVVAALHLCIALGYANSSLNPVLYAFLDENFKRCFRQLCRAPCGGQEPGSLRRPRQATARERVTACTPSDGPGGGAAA
Sequence of Mu-type opioid receptor (Mus musculus, UniProt P42866) (P42866 whole entry): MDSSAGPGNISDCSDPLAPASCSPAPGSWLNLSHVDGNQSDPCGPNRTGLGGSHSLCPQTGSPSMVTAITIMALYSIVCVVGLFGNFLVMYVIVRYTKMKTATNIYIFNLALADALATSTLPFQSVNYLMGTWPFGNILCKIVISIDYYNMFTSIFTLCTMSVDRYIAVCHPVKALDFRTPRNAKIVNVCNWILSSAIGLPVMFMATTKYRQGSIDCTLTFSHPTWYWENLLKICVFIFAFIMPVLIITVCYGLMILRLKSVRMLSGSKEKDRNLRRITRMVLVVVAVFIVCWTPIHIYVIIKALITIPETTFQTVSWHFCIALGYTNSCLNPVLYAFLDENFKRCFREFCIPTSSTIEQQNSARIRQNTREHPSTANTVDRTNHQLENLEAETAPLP
Sequence of Delta-type opioid receptor (Rattus norvegicus) (P33533 whole entry): as the sequence (P33533 whole entry) above

Row | SMILES | Ke [1] [nM] | IC20 [2] [nM] | Ratio IC50 (Mus musculus) | IC50 [3] [nM] | IC50 (Mu-type opioid receptor [4]) [nM] | EC50 [5] [nM] | IC50 [6] [nM] | EC50 (Mu-type opioid receptor [7]) [nM] | Emax [8] [%] | IC50 (Mu-type opioid receptor [9]) [nM] | IC35 [2] [nM] | Activity (Rattus norvegicus [10]) | Ratio (Rattus norvegicus [11]) | IC40 [2] [nM] | Ratio IC50 [12] | Ratio EC50 [13]
1 | Cc1cc(O)cc(C)c1C[C@H](N)C(=O)N[C@H](CCCNC(=N)N)C(=O)N[C@@H](Cc1ccc(-c2ccccc2)cc1)C(=O)NCC(N)=O (H-[Dmt][dR][Bip]G-NH2) | 114 | 3090 | 6 | 42.3 | 7.08 |  |  |  |  |  |  |  |  |  |  | 
2 | Cc1cc(O)cc(C)c1C[C@H](N)C(=O)N[C@H](C)C(=O)N[C@@H](Cc1ccccc1-c1ccsc1)C(=O)NCC(N)=O |  |  | 4 | 687 | 240 | 56 | 2.16 | 34.8 | 70 | 1.27 |  |  |  |  |  | 
3 | Cc1cc(O)cc(C)c1C[C@H](N)C(=O)N[C@H](CCCNC(=N)N)C(=O)N[C@@H](Cc1cccc(-c2ccsc2)c1)C(=O)NCC(N)=O |  |  | 583 | 601 | 1.03 |  |  |  |  | 30.4 | 52.8 |  |  |  |  | 
4 | C[C@@H](NC(=O)[C@@H](N)Cc1ccc(O)cc1)C(=O)NCC(=O)N(C)[C@@H](Cc1ccccc1)C(=O)NCCO [DAMGO] |  |  |  |  |  |  |  |  |  | 28.3 |  |  |  |  |  | 
5 | C=Cc1ccc(C[C@H](NC(=O)[C@@H](CCCNC(=N)N)NC(=O)[C@@H](N)Cc2c(C)cc(O)cc2C)C(=O)NCC(N)=O)cc1 |  |  | 777 | 1410 | 1.82 |  | 430 |  |  | 24.1 |  |  |  |  |  | 
6 | CC(C)[C@H](NC(=O)[C@H](CCC(=O)O)NC(=O)[C@H](Cc1ccccc1)NC(=O)[C@@H](C)NC(=O)[C@@H](N)Cc1ccc(O)cc1)C(=O)N[C@H](C(=O)NCC(=O)O)C(C)C [DELTORPHIN] |  |  |  |  | 627 | 0.1 |  |  |  | 854 |  |  |  |  |  | 
7 | Cc1cc(O)cc(C)c1C[C@H](N)C(=O)N[C@H](CCCNC(=N)N)C(=O)N[C@@H](Cc1ccccc1-c1ccsc1)C(=O)NCC(N)=O |  |  | 431 | 625 | 1.45 | 49 | 2.75 | 0.04 |  | 1.54 |  |  |  |  |  | 
8 | Cc1cc(O)cc(C)c1C[C@H](N)C(=O)N[C@H](C)C(=O)N[C@@H](Cc1ccccc1-c1ccccc1)C(=O)NCC(N)=O (H-[Dmt][dA][Phe(2-Ph)]G-NH2) |  |  | 57 | 19.8 | 0.35 | 4.9 | 2.6 | 0.12 |  | 1.6 |  | Active | 10 |  |  | 
9 | C=Cc1cccc(C[C@H](NC(=O)[C@@H](CCCNC(=N)N)NC(=O)[C@@H](N)Cc2c(C)cc(O)cc2C)C(=O)NCC(N)=O)c1 |  |  | 359 | 165 | 0.46 |  | 9.74 |  |  | 1.43 |  |  |  |  |  | 
10 | Cc1cc(O)cc(C)c1C[C@H](N)C(=O)N[C@H](CCCNC(=N)N)C(=O)N[C@@H](Cc1cccc(-c2ccccc2)c1)C(=O)NCC(N)=O (H-[Dmt][dR][Phe(3-Ph)]G-NH2) |  |  | 316 | 269 | 0.85 |  |  |  |  | 61.7 |  |  |  | 117 |  | 
11 | CC(C)=Cc1ccccc1C[C@H](NC(=O)[C@@H](CCCNC(=N)N)NC(=O)[C@@H](N)Cc1c(C)cc(O)cc1C)C(=O)NCC(N)=O |  |  | 1030 | 585 | 0.57 | 19.4 | 0.63 | 0.1 |  | 0.701 |  | Active | 10 |  |  | 
12 | Cc1cc(O)cc(C)c1C[C@H](N)C(=O)N[C@H](CCCNC(=N)N)C(=O)N[C@@H](Cc1ccccc1-c1ccccc1)C(=O)NCC(N)=O |  |  | 38 | 20.3 | 0.54 |  | 6.99 |  |  | 3.47 |  |  |  |  |  | 
13 | C=Cc1ccccc1C[C@H](NC(=O)[C@@H](C)NC(=O)[C@@H](N)Cc1c(C)cc(O)cc1C)C(=O)NCC(N)=O |  |  | 32 | 8 | 0.25 | 5.8 | 2.81 | 0.006 |  | 1.18 |  |  |  |  |  | 
14 | Cc1cc(O)cc(C)c1C[C@H](N)C(=O)N[C@H](CCCNC(=N)N)C(=O)N[C@@H](Cc1ccc(-c2ccsc2)cc1)C(=O)NCC(N)=O | 138 | 3960 | 61 | 309 | 5.04 |  |  |  |  |  |  |  |  |  |  | 
15 | C=Cc1ccccc1C[C@H](NC(=O)[C@@H](CCCNC(=N)N)NC(=O)[C@@H](N)Cc1c(C)cc(O)cc1C)C(=O)NCC(N)=O |  |  | 38 | 18 | 0.47 | 7 | 0.406 | 0.012 |  | 0.389 |  |  |  |  | 70 | 20
